Assay results gathered from unrelated publications.
Compare with care: the assays were run in different laboratories.
Target: Cyclin-dependent kinase 8 (CDK8, Homo sapiens, UniProt P49336)

CN(CCCC(F)(F)F)c1nccc(-c2cnn3ncccc23)n1  remaining binding (binding; 1 µM): 100%
CO[C@@H](C)c1c(Nc2ccc([C@H](N(C)C(=O)C3CCS(=O)(=O)CC3)C(F)(F)F)cc2)cnc2cc(Cl)nn12  remaining binding (binding; competition with immobilised ligand; 1 µM): 39%
CN(C)c1nccc(-c2cnn3ncccc23)n1  remaining binding (binding; 1 µM): 100%
COc1cnc(Nc2cccc(S(N)(=O)=O)c2)nc1N1CCN(c2ccccc2)CC1  remaining binding (binding; competition with immobilised ligand; 1 µM): 95%
O=C(Nc1c[nH]nc1C(=O)NC1CCNCC1)c1cc(F)cc(F)c1  remaining binding (binding; competition with immobilised ligand; 1 µM): 97%
CCOCCn1cc(C(=O)Nc2ccc(-n3nc(-c4cccnc4)cc3C(F)(F)F)cn2)ccc1=O  remaining binding (cell-free assay; competition with immobilised ligand; 1 µM): 100%
N[C@H]1CCN(c2nccc(-c3cnn4ncccc34)n2)C1  remaining binding (binding; 1 µM): 100%
O=C(c1ccc(Nc2ncc(Cl)c(-c3ccc(Cl)s3)n2)cc1)N1CCC(N2CCCC2)CC1  remaining binding (binding; competition with immobilised ligand; 1 µM): 100%
c1cncc(-c2cccc(Nc3nccc(NC4CCCCC4)n3)c2)c1  remaining binding (binding; competition with immobilised ligand; 10 µM): 66%
O=C(NCCCN1CCOCC1)c1ccc(Nc2nccc(-c3cc4ccccc4s3)n2)cc1  remaining binding (binding; competition with immobilised ligand; 1 µM): 79%
Cc1cnn2ncc(-c3ccnc(N(C)C)n3)c2c1  remaining binding (binding; 1 µM): 93%
C[C@H](NC(=O)c1cnc2n1[C@](C)(Cc1ccc(C#N)cc1)C(=O)N2c1cc(Cl)c(F)c(Cl)c1)C(=O)NC1(c2ccccn2)CC1  remaining binding (cell-free assay; competition with immobilised ligand; 1 µM): 100%
COc1ncc2cc3ccccc3nc2c1C#N  remaining binding (cell-free assay; competition with immobilised ligand; 5 µM): 100%
COc1cnc(Nc2cccc(S(N)(=O)=O)c2)nc1N1CCN(c2ccccc2)C(=O)C1  remaining binding (binding; competition with immobilised ligand; 1 µM): 93%
Cc1cc(NC(=O)c2cccc(S(F)(F)(F)(F)F)c2)cc(-n2ccn3nc(-c4cccnc4)cc23)c1  remaining binding (cell-free assay; competition with immobilised ligand; 1 µM): 86.2%
O=C(NCCCN1CCOCC1)c1ccc(Nc2ncc(Cl)c(-c3ccc(Cl)s3)n2)cc1  remaining binding (binding; competition with immobilised ligand; 1 µM): 100%
O=C(NS(=O)(=O)c1ccc(NCC2CCOCC2)c([N+](=O)[O-])c1)c1ccc(N2CCN(Cc3ccc(C(F)(F)F)cc3-c3ccc(Cl)cc3)CC2)cc1Oc1cnc2[nH]ccc2c1  remaining binding (cell-free assay; competition with immobilised ligand; 1 µM): 100%
CN(C)c1ncc(F)c(-c2cnn3ncccc23)n1  remaining binding (binding; 1 µM): 87%
CC1=C(C#N)C(c2ccc3c(c2)c(NC(=O)c2ccccc2C)nn3C)C(C#N)=C(C)N1  remaining binding (cell-free assay; competition with immobilised ligand; 1 µM): 97%
C[C@@H]1CCN(c2nccc(-c3cnn4ncccc34)n2)C1  remaining binding (binding; 1 µM): 51%
